Laboratory results as given in publication PMC4207554 (Drug Design, Development and Therapy, 2014).

Legend:
[1] = test system: bone marrow polychromatic erythrocytes; details: 15 mg/kg, similar experiment conditions; cited from earlier work
[2] = cited from earlier work
[3] = test system: BEL-7402 human hepatoma cells; experiment: BEL-7402 human hepatoma xenograft model; type: in vivo, nude mice
H22 mouse hepatoma cells = experiment: H22 hepatoma xenograft model; type: in vivo, Kun Ming (KM) mice
Summary of the method: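 Kun Ming mice (eight/group) received 2×10^5 H22 hepatoma cells sc in the right armpit. Test compound (5, 15, 45 mg/kg) or adriamycin (2 mg/kg) in HS-15/N,N-dimethylformamide (1:1 v/v) was injected ip. Mice were weighed twice weekly and killed by cervical dislocation, and tumors were weighed. Inhibition (%) = (mean control tumor weight − mean treated)/mean control × 100.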

In the case of `COc1cccc2c1C(=O)c1c(O)c3c(c(O)c1C2=O)C[C@@](O)(C(=O)CO)C[C@@H]3O[C@H]1C[C@H](N)[C@H](O)[C@H](C)O1` [ADM, adriamycin], the induction of micronuclei [1] is listed as “induce large amounts of micronuclei”, the “bioavailability after oral administration” value [2] is listed as “poor bioavailability” and the inhibitory rate ([3]; 2 mg/kg ip, BEL-7402 xenografts) is listed as 73.5%. The “inhibition of body weight of mice” value ([3]; BEL7402 xenografts) was 33.3%, the “changes in body weights versus vehicle group” value ([3]; BEL-7402 xenografts, 3 weeks) was “significantly reduced” and the “inhibitory rate of cancer growth” value (H22 mouse hepatoma cells; 2 mg/kg ip) was 51.9%. For the same molecule, the “influence on body weights of mice” value (H22 mouse hepatoma cells; H22-bearing mice) was “much more loss of body weight” and the “inhibition of body weight of mice” value (H22 mouse hepatoma cells; H22 xenografts) was 25.1%.
